Here are results for twelve compounds from ChEMBL document CHEMBL1140190, “Phenolic constituents of Amorpha fruticosa that inhibit NF-kappaB activation and related gene expression” (J Nat Prod, 2008).

The nature of experiment [1]: Inhibition of TNF-alpha-induced NF-kappaB activation in human HeLa cells by SEAP reporter gene assay. Format: cell-based. In outline: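 HeLa cells transiently transfected with an 8×κB-SEAP reporter plasmid, seeded at 5 × 10^4 cells/well, 3 h at 37 °C. Compounds in DMSO (final 0.01%) with TNF-α 10 ng mL-1 for 24 h. Supernatant heat-treated 65 °C 10 min, substrate p-nitrophenyl phosphate, 37 °C 4 h, absorbance 405 nm. Means ± SD, three experiments.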

Experiment [2] in a line: Inhibition of LPS-induced NF-kappaB activation in mouse RAW264.7 cells by SEAP reporter gene assay. Format: cell-based. A digest of the protocol: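 RAW264.7 cells transiently transfected with a plasmid carrying eight κB elements driving SEAP, seeded at 5 × 10^4 cells/well, 3 h at 37 °C. Compounds in DMSO (final 0.01%) plus LPS 1 µg mL-1 for 24 h. Supernatant heated 65 °C 10 min, then SEAP buffer and p-nitrophenyl phosphate, 37 °C 4 h, OD 405 nm. Means ± SD of three experiments.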

Experiment [3] deals with MCF7. Nature of the experiment: Inhibition of TNF-alpha-induced NF-kappaB DNA binding activity in human MCF7 cells by electrophoretic shift mobility assay. Format: cell-based. In outline: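 MCF-7 cells at 70% confluence preincubated 30 min with compounds (DMSO final 0.001%), then TNF-α 20 ng mL-1 for 60 min. Nuclear extracts from hypotonic swelling and high-salt extraction, bound 20 min at room temperature to a 32P end-labeled NF-κB oligonucleotide. Excess unlabeled NF-κB and AP-1 oligonucleotides served as competitors.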

Experiment [4] concerns MCF7. Briefly: Suppression of TNF-alpha-induced expression of iNOS in human MCF7 cells at 3 uM by Western blot analysis. Format: functional, cell-based. In outline:
(§1)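 MCF-7 cells plated at 70% confluence and kept overnight at 37 °C. Compound (DMSO final 0.001%) added for 30 min, then TNF-α 20 ng mL-1 for 24 h. Total lysates run on 10% SDS-PAGE and blotted, primary antibody overnight at 4 °C, ECL detection, α-tubulin as loading control.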

Experiment [5] relates to MCF7. Briefly: Suppression of TNF-alpha-induced expression of iNOS in human MCF7 cells at 10 uM by Western blot analysis. Format: functional, cell-based. A digest of the protocol: as §1
The test system of experiment [6] is MCF7. Nature of the experiment: Blockade of TNF-alpha-induced COX2 induction in human MCF7 cells by Western blot analysis. Format: functional, cell-based. In outline:
(§2)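 MCF-7 cells plated at 70% confluence and incubated overnight at 37 °C. Pretreated 30 min with compounds in DMSO (final DMSO 0.001%), then stimulated with TNF-α (20 ng mL-1) for 24 h. Total lysates in NP-40 lysis buffer were resolved by 10% SDS-PAGE and immunoblotted with specific antibodies (1:1000, overnight, 4 °C). ECL detection with α-tubulin as loading control.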

Experiment [7] relates to MCF7. Briefly: Induction of apoptosis in human MCF7 cells assessed as down regulation of cIAP1 by Western blot analysis. Format: functional, cell-based. A digest of the protocol: as §2
Experiment [8] concerns MCF7. Nature of the experiment: Induction of apoptosis in human MCF7 cells assessed as down regulation of cIAP2 by Western blot analysis. Format: functional, cell-based. In outline: as §2
The test system of experiment [9] is MCF7. Briefly: Induction of apoptosis in human MCF7 cells assessed as suppression of MMP9 by Western blot analysis. Format: functional, cell-based. A digest of the protocol:
as §2

Calls of active or inactive are those of the source. No cut-off for these calls is given here.

`CC(C)=CCC/C(C)=C/Cc1c(O)ccc(C(=O)/C=C/c2ccc(O)cc2)c1O` [XANTHOANGELOL]: the IC50 turned out to be 1030 nM in experiment [1] and 1830 nM in experiment [2].

`CC1=C(O)C(=O)C=C2C1=CC=C1[C@@]2(C)CC[C@@]2(C)[C@@H]3C[C@](C)(C(=O)O)CC[C@]3(C)CC[C@]12C` [CELASTROL]: the IC50 in experiment [1] is 150 nM; in [2] it was 300 nM.

Take `COc1cc2c(cc1OC)[C@@H]1C(=O)c3ccc4c(c3O[C@@H]1CO2)C=CC(C)(C)O4` [DEGUELIN]: the IC50 in experiment [1] came to 220 nM; in [2], 1750 nM.

`COc1c(C/C=C(\C)CCC=C(C)C)c(O)cc(CCc2ccccc2)c1C(=O)O`: the figures for the IC50 in [1] and in experiment [2] were 1130 nM and 2440 nM, respectively.

On to `CC(C)=CCC/C(C)=C/Cc1c(O)cc(CCc2ccccc2)c(C(=O)O)c1O`, for which the IC50 was determined as 1560 nM in [1] and 3140 nM in experiment [2].

For `COC1=CC(=O)[C@]2(C=C1OC)OC[C@H]1Oc3c4c(cc(O)c3C(=O)[C@H]12)OC(C)(C)C=C4`, the IC50 in experiment [1] turned out to be 2120 nM; in experiment [2] it was 7650 nM. In addition, in the experiment with MCF7 [3], the Activity result was “Dose-dependent effect”. Further, the outcome in the experiment with MCF7 [4], in the experiment on MCF7 [5], in the experiment on MCF7 [6], in the experiment on MCF7 [7], in the experiment on MCF7 [8] and in the experiment with MCF7 [9] was Active.

Turning to `COc1c(CC=C(C)C)c(O)cc(CCc2ccccc2)c1C(=O)O`, the half-maximal inhibitory concentration (IC50) in experiment [1] was 1750 nM; in [2] it was 3020 nM.

`COc1cc(CCc2ccccc2)c(C(=O)O)c(O)c1CC=C(C)C` [AMORFRUTIN A]: the figures for the IC50 in [1] and in [2] were 840 nM and 4170 nM, respectively. Moreover, the Activity result with MCF7 [3] is “Dose-dependent effect”. In addition, the outcome in the experiment on MCF7 [4] and in the experiment with MCF7 [5] was Active.

As to `COc1cc2c(cc1OC)[C@]1(O)C(=O)c3c(O)cc4c(c3O[C@@H]1CO2)C=CC(C)(C)O4`, the IC50 turned out to be 190 nM in experiment [1] and 4210 nM in experiment [2].

On to `COC1=CC(=O)[C@]2(C=C1OC)OC[C@H]1Oc3c(ccc4c3C=CC(C)(C)O4)C(=O)[C@H]12` [AMORPHISPIRONONE], for which the IC50 in experiment [1] came out at 7390 nM; in experiment [2], 13900 nM.

As to `CC(C)=CCC/C(C)=C/Cc1c(O)cc(/C=C/c2ccccc2)cc1O` [AMORPHASTILBOL], the IC50 in [1] is 260 nM; in experiment [2], 680 nM.

As for `COc1cc2c(cc1OC)[C@]1(O)C(=O)c3ccc4c(c3O[C@@H]1CO2)C=CC(C)(C)O4` [TEPHROSIN], the IC50 was 110 nM in experiment [1] and 2000 nM in [2]. Moreover, the Activity entry in the experiment on MCF7 [3] is “Dose-dependent effect”. Also, the outcome in the experiment on MCF7 [4], in the experiment with MCF7 [5], in the experiment on MCF7 [6], in the experiment with MCF7 [7], with MCF7 [8] and with MCF7 [9] was Active.
